# Test results from ChEMBL document CHEMBL4689842, “EUbOPEN Chemogenomics Library wave 1” (2021).
# Tested on: U2OS
# Experiment: Multiplex assay against U2OS
# Assay type: toxicity, cell-based
# Conditions: human
# Method in brief: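 Phenotypes for tubulin, mitochondrial mass and membrane permeability are expressed as per cents of healthy-nucleus cells. Cells were stained live at seeding with Hoechst33342, BioTracker Green Microtubule Cytoskeleton Dye, MitoTracker Red and Annexin V Alexa Fluor 680, then imaged after compound addition on a CQ1 microscope at 37°C and 5% CO2. Machine-learning gating in CellPathfinder separated Hoechst high-intensity objects from normal cells, divided normal cells by nuclear state (healthy, pyknosed, fragmented) and divided pyknosed cells into mitotic or apoptotic.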
# [1] = 12 h, 1 µM, compound concentration 1 uM, replicate 1
# [2] = 12 h, 1 µM, compound concentration 1 uM, replicate 2
# [3] = 12 h, 10 µM, compound concentration 10 uM, replicate 1
# [4] = 12 h, 10 µM, compound concentration 10 uM, replicate 2
# [5] = 24 h, 1 µM, compound concentration 1 uM, replicate 1
# [6] = 24 h, 1 µM, compound concentration 1 uM, replicate 2
# [7] = 24 h, 10 µM, compound concentration 10 uM, replicate 1
# [8] = 24 h, 10 µM, compound concentration 10 uM, replicate 2
compound,measurement,setting,value
COc1ccc(-c2ccc3c(N4CCOCC4)nc(N4C[C@@H](C)O[C@@H](C)C4)nc3n2)cc1CO [Ku-0063794],Population Apoptotic (%),[1],36%
same,Population Fragmented Nuclei (%),[1],7%
same,Population Healthy Nuclei (%),[1],87%
same,Population Hoechst High Intensity Objects (%),[1],0%
same,Population Membrane Permeable-Phenotype (%),[1],8%
same,Population Mitochondria Different-Phenotype (%),[1],19%
same,Population Mitotic Cells (%),[1],63%
same,Population Normal (%),[1],99%
same,Population Pyknosed Nuclei (%),[1],5%
same,Population Tubulin-Different-Phenotype (%),[1],22%
same,Total Cell Count,[1],158
same,Population Apoptotic (%),[2],62%
same,Population Fragmented Nuclei (%),[2],11%
same,Population Healthy Nuclei (%),[2],83%
same,Population Hoechst High Intensity Objects (%),[2],7%
same,Population Membrane Permeable-Phenotype (%),[2],4%
same,Population Mitochondria Different-Phenotype (%),[2],20%
same,Population Mitotic Cells (%),[2],37%
same,Population Normal (%),[2],92%
same,Population Tubulin-Different-Phenotype (%),[2],30%
same,Total Cell Count,[2],91
same,Population Apoptotic (%),[3],69%
same,Population Fragmented Nuclei (%),[3],34%
same,Population Healthy Nuclei (%),[3],61%
same,Population Hoechst High Intensity Objects (%),[3],31%
same,Population Membrane Permeable-Phenotype (%),[3],20%
same,Population Mitochondria Different-Phenotype (%),[3],6%
same,Population Mitotic Cells (%),[3],30%
same,Population Normal (%),[3],68%
same,Population Pyknosed Nuclei (%),[3],4%
same,Population Tubulin-Different-Phenotype (%),[3],11%
same,Total Cell Count,[3],221
same,Population Apoptotic (%),[4],33%
same,Population Fragmented Nuclei (%),[4],37%
same,Population Healthy Nuclei (%),[4],57%
same,Population Hoechst High Intensity Objects (%),[4],37%
same,Population Membrane Permeable-Phenotype (%),[4],8%
same,Population Mitochondria Different-Phenotype (%),[4],11%
same,Population Mitotic Cells (%),[4],66%
same,Population Normal (%),[4],62%
same,Total Cell Count,[4],164
same,Population Apoptotic (%),[5],46%
same,Population Fragmented Nuclei (%),[5],7%
same,Population Healthy Nuclei (%),[5],88%
same,Population Hoechst High Intensity Objects (%),[5],0%
same,Population Membrane Permeable-Phenotype (%),[5],6%
same,Population Mitochondria Different-Phenotype (%),[5],19%
same,Population Mitotic Cells (%),[5],53%
same,Population Normal (%),[5],99%
same,Population Pyknosed Nuclei (%),[5],4%
same,Population Tubulin-Different-Phenotype (%),[5],22%
same,Total Cell Count,[5],173
same,Population Apoptotic (%),[6],16%
same,Population Fragmented Nuclei (%),[6],10%
same,Population Healthy Nuclei (%),[6],86%
same,Population Hoechst High Intensity Objects (%),[6],7%
same,Population Membrane Permeable-Phenotype (%),[6],7%
same,Population Mitochondria Different-Phenotype (%),[6],34%
same,Population Mitotic Cells (%),[6],83%
same,Population Normal (%),[6],92%
same,Population Pyknosed Nuclei (%),[6],3%
same,Population Tubulin-Different-Phenotype (%),[6],31%
same,Total Cell Count,[6],93
same,Population Apoptotic (%),[7],60%
same,Population Fragmented Nuclei (%),[7],31%
same,Population Healthy Nuclei (%),[7],63%
same,Population Hoechst High Intensity Objects (%),[7],35%
same,Population Membrane Permeable-Phenotype (%),[7],15%
same,Population Mitochondria Different-Phenotype (%),[7],4%
same,Population Mitotic Cells (%),[7],40%
same,Population Normal (%),[7],64%
same,Population Pyknosed Nuclei (%),[7],4%
same,Population Tubulin-Different-Phenotype (%),[7],9%
same,Total Cell Count,[7],298
same,Population Apoptotic (%),[8],31%
same,Population Fragmented Nuclei (%),[8],39%
same,Population Healthy Nuclei (%),[8],53%
same,Population Hoechst High Intensity Objects (%),[8],38%
same,Population Membrane Permeable-Phenotype (%),[8],7%
same,Population Mitochondria Different-Phenotype (%),[8],9%
same,Population Mitotic Cells (%),[8],68%
same,Population Normal (%),[8],61%
same,Population Pyknosed Nuclei (%),[8],6%
same,Population Tubulin-Different-Phenotype (%),[8],7%
same,Total Cell Count,[8],197
